Compounds with a hit are over-represented: about 2.3% of the library has one in this group of screens.
TRPC6 inh: mouse TRPC6 channel inhibitors, primary screen, cell-based, HEK293, membrane potential dye; Short transient receptor potential channel 6 (Mus musculus), Q61143; ACh-evoked depolarization; hits give low values; B-score at 10 µM; 310,000 compounds, 1.1% hits; AID 2553, 2010;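 active = B-score under library mean minus 3 SD, initial fluorescence not abnormally high, positive integrated signal ratio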;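 note: B-score derived from integrated fluorescence ratio over the kinetic read; more negative B-score means stronger inhibition of depolarization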
TRPC4 agonist: activators of mouse TRPC4 channel, primary screen, Fluo4 calcium, HEK293 TRPC4beta/mu-opioid cells; Fluo4 calcium fluorescence; hits give high values; 310,000 compounds, 0.49% hits; AID 2237, 2010; Short transient receptor potential channel 4 (Mus musculus), Q9QUQ5; B-score at 10 µM;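 active = B-score above 5 SD of library B-scores, and initial fluorescence ratio not above library mean plus 5 SD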;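 note: positive B-score marks a calcium rise read as TRPC4 activation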
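Technique: kinetic Fluo4 calcium fluorescence; Test system: TRPC4beta and mu-opioid receptor HEK293 stable cells; Measure: B-scored integrated calcium fluorescence ratio; Benchmarks: low control buffer alone, high control maximal DAMGO; Schedule: 45 min room-temperature Fluo4 loading, 110 s read.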
TRPC6 act: mouse TRPC6 channel activators, primary screen, cell-based, HEK293, membrane potential dye. Short transient receptor potential channel 6 (Mus musculus), Q61143. HEK293-TRPC6 membrane potential dye fluorescence; hits give high values. B-score at 10 µM. 310,000 compounds, 0.13% hits. AID 2550, 2010;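 active = B-score of the integrated fluorescence ratio above library mean plus 3 SD, and starting fluorescence ratio within library mean plus 5 SD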;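 note: higher score means more depolarization so channel activation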
TRPC4 inh: inhibitors of mouse TRPC4 channel, primary screen, Fluo4 calcium, HEK293 TRPC4beta/mu-opioid cells. Short transient receptor potential channel 4 (Mus musculus), Q9QUQ5. DAMGO-evoked Fluo4 calcium flux; hits give low values. B-score at 10 µM. 300,000 compounds, 0.39% hits;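 active = B-score over 3 SD under the library average, no early fluorescence shift, positive overall ratio signal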
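System: stable TRPC4beta/mu-opioid receptor HEK293 cells; Dosing: single-point compound dosing; Measured by: Fluo4 Ca2+ flux fluorescence; Read-out basis: per-well B score of integrated baseline-normalized Fluo4 ratio.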
TRPC4 potent: positive allosteric modulators of TRPC4, primary screen, cell-based, mouse TRPC4beta, HEK293 mu-opioid, Fluo-4 calcium | Short transient receptor potential channel 4 (Mus musculus), Q9QUQ5 | DAMGO EC20, Fluo-4 Ca2+ flux; hits give high values | B-score at 10 µM | 310,000 compounds, 0.42% hits | AID 2227, 2009;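 active = B-score of calcium response area above 5 SD of library B-scores, with initial fluorescence ratio within 5 SD of library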;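 note: B-score of integrated fluorescence ratio over time as area under calcium response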
* = called active by the depositor; i = inactive.

SMILES	TRPC6 inh	TRPC4 agonist	TRPC6 act	TRPC4 inh	TRPC4 potent
CN1CCOc2cc(S(=O)(=O)NCc3ccc(S(N)(=O)=O)cc3)ccc21	i	i	i	i	i
O=C(Nc1ccc(N2CCCC2)c(Cl)c1)c1ccc([N+](=O)[O-])cc1	i	i	i	i	i
Cc1ccc(/C=C/C(=O)NC2CCCCCCC2)o1	i	i	i	i	27*
C=CCOc1ccc(C2CC(C)=NN2c2ccccc2)cc1 (configuration not stated)	i	i	i	-8*	i
COc1ccc(C2=NOC(Cn3c(Cc4ccc(Cl)cc4)nc4c3c(=O)n(C)c(=O)n4C)C2)cc1 (configuration not stated)	i	i	i	i	10*
CCN(CC1COc2ccccc2O1)C(=S)NCCCN(C)C (configuration not stated)	i	i	i	i	12*
Cc1nnsc1C(=O)N/N=C/c1ccccc1	i	i	i	i	i
COc1ccc(CN2CCC(N(CCc3ccccc3)Cc3ccccc3)CC2)c(OC)c1	i	143*	i	i	i
Cc1nc(S(=O)(=O)N2CCN(C3c4ccccc4-c4ccccc43)CC2)cn1C	i	i	i	i	i
CCOc1ccccc1C(=O)NCCc1cnc[nH]1	i	i	i	i	17*
O=C(NCCc1ccc(F)cc1)Nc1ccc([N+](=O)[O-])cc1	i	i	i	i	i
CCCN(CCC)CCNC(=O)CCC(=O)Nc1ccc2nc(N3CCOCC3)cc(C)c2c1	i	97*	i	i	i
CCCc1nnc(SCC(=O)Nc2ccc(NC(C)=O)cc2)n1-n1cccc1	i	i	i	i	i
COc1ccccc1NS(=O)(=O)c1cc(NC(=O)CC(C)(C)C)ccc1N1CCOCC1	i	i	i	i	i
COc1ccc(NC(=O)C/C(C)=N/NC(=O)c2cccs2)c([N+](=O)[O-])c1	i	i	i	i	i
c1ccc(Cn2c(CN3CCCC3)nc3ccccc32)cc1	i	i	i	-7*	i
CC(=O)Nc1ccc(N2C(=O)CSC2c2cccc([N+](=O)[O-])c2)cc1 (configuration not stated)	i	i	i	i	i
O=S(=O)(Cc1ccccc1)Oc1ccccc1	i	i	i	i	i
COc1ccc(-c2[nH]ncc2-c2ccc(Cl)cc2)c(O)c1	i	i	i	i	i
CCOc1cc(O)c(-c2[nH]ncc2-c2nc(C)cs2)cc1CC	i	i	i	i	20*
CC(C)(C)C(=O)CN1C2=NCCCN2c2ccccc21	i	i	i	i	i
COCCn1c(SCC(=O)N2CCOCC2)nc2ccccc2c1=O	i	i	i	i	i
Cc1cc([N+](=O)[O-])nn1CC(=O)NNC(=S)Nc1ccc(F)cc1	i	i	i	i	i
COc1ccc(C2CC2/C(=N/O)c2ccccn2)cc1 (configuration not stated)	i	i	i	i	i
Cc1nn(C)cc1/C=N/NC(=O)C(C)(C)Oc1ccc(Cl)cc1	i	i	i	i	11*
SMILES	TRPC6 inh	TRPC4 agonist	TRPC6 act	TRPC4 inh	TRPC4 potent
Cc1ccc(S(=O)(=O)Nc2ccc(S(=O)(=O)N3CCOCC3)cc2)cc1[N+](=O)[O-]	i	i	i	i	i
CC1CCc2nc(NC(=O)CN3CCN(c4ccccc4)CC3)sc2C1 (configuration not stated)	i	i	i	i	i
COc1ccc(CCn2c(N)c(C#N)c3nc4ccccc4nc32)cc1OC	i	i	i	-6*	i
COc1ccc(C(=O)NNC(=S)NC(=O)c2ccco2)cc1	i	50*	i	i	i
COc1ccc(C(Nc2ccccn2)c2c(NC(=O)c3ccco3)sc(C)c2C)cc1OC (configuration not stated)	i	i	i	-6*	i
O=C(NCCc1cnc[nH]1)c1ccc(-c2ccccc2)cc1	i	106*	i	i	i
CCOC(=O)c1c(S(=O)(=O)N2CCN(Cc3ccccc3)CC2)c(C)n(C)c1C	i	i	i	i	i
CC(=O)OC(c1nc2ccccc2c(=O)n1C1CC2(OC1=O)c1ccccc1N1C(=O)C(C)(C)N(O)C12)C(C)C (configuration not stated)	i	83*	i	i	i
COc1ccccc1NC(=O)COC(=O)c1ccccc1C(=O)N1CCN(c2ccccc2)CC1	i	i	i	i	11*
COCCNc1ccc(-c2nn(C)c(=O)c3ccccc23)cc1[N+](=O)[O-]	i	i	i	i	i
CCOc1ccccc1CN1CCN(Cc2cccc3nonc23)CC1CCO (configuration not stated)	i	i	i	-6*	i
COc1ccc(S(=O)(=O)Nc2ncccc2C)c2ccccc12	i	i	i	i	11*
Cc1ccc(C(=O)C2=C(O)C(=O)N(Cc3cccnc3)C2c2ccc(Cl)c(Cl)c2)o1 (configuration not stated)	i	i	i	-6*	i
Cc1cccc(C(=O)N2CCC(=O)N(C(COCc3cccc(Cl)c3)Cc3ccccc3)CC2)c1 (configuration not stated)	i	45*	i	i	i
CN1CCN(C(=O)c2cccc(COc3cc(Cl)ccc3Cl)c2)CC1	i	i	i	i	i
CSc1nsc(SCC(=O)Nc2ccccc2C(=O)O)n1	i	i	i	i	i

Source: PubChem
